# This sample holds only a part of the variants without activity.
# B1: tRNA (parent)
# chain: GUUCCGUUGGCGUAAUGGUAACGCGUCUCCCUCCUAAGGAGAAGACUGCGGGUUCGAGUCCCGUACGGAACG
# Variants of: B1
# Assay: yeast fitness relative to wild type (ratio to wild type); higher = fitter; tRNA-Arg(CCU), competitive growth, 37 C, YPD
# Procedure, shortened: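 A pool of Saccharomyces cerevisiae strains, each with a tRNA-Arg(CCU) gene variant at the native genomic locus, was competed in YPD at 37°C for 24 hours across six parallel replicates. The variants had been chemically synthesised at a 3% per-site mutation rate over 69 sites, and gene amplicons before and after competition were read by 100-nucleotide paired-end sequencing. Darwinian fitness relative to wild type rested on changes in genotype frequencies. Genotypes required ≥ 100 starting reads, and estimates < 0.5 were set to 0.5.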
row,Variant,yeast fitness
1,GUUGGGUUGGCGUAAUGGUAACGCGUCUCCCUCGUAAGGAGAAGACUGCGGGUUCGAGUCCCGUACGGAACG,≤ 0.5
2,GUUGGGUUGGCGUAAUGGUGUCGCGUCUCCCUCGUAAGGAGAAGAAUGCGGGUUCGAGUCACGUACGGAACG,≤ 0.5
3,GUUGAGUUGGCGUAAUGGUAACGCGUUUCCCUCCUAAGGAGAAGACUGCGGGUUCGAGUCCCGUACGAAACG,≤ 0.5
4,GUUGUGUUGGCGUAAUGGUAAGGCGUCUCCCUCCUAAGGAGAAGACUGCGGGUUCGAGUCCCGUACGGAACG,≤ 0.5
5,GUUGCGUUGGAGUAAUGGUAACGCGUCUCCCUCCUAAGGAGAAGAGUGCGGGUUCGAGUCCCGUACGGAACG,0.693
6,GUUGAGUUGGCGUAAUGGAAACGGGUCUGCCUCCUAAGGAGAAGACUGCGGGUUCGAGUCCCGUACGGAACG,≤ 0.5
7,GUUGUGUUGGCGUAAUGGUAACACGUCUCCCUCCUAAGGAGAAGACUGCGGGUUAGAGUCACGUACGGAACG,≤ 0.5
8,GUUGAGUCGGCGUAAUGGUACCGCGUCUCCAUCCUAAGGAGGAGACUGCGGGUUCGAGUCCCGUACGGAACG,≤ 0.5
9,GUUGCGUUGGCGUAAUGGUAACGCGUCUCCCUCCUAAGGAGAAGACUGCGGGUUCGUGGCCCGUACGGAACG,≤ 0.5
10,GUUGCGUUGGAGUAAUGGUAACGCGUCUCGCUCCUAAGGAGAAGACUGCGGGUUCGAGUCGCGUACGGAACG,≤ 0.5
11,GUUGCGUUGGCGUAAUGGUAACGCGUCUCCCUCCUAAGGAGAUGACUGCGCGUUCGAGUCCCGUACGGAACG,≤ 0.5
12,GUUGCGUUGGCGUAAUGGUAACGCGUCUCCCUCCUAAGGAGAAGUCUGCGGGUUCGAGUCCUGUACGAAACG,≤ 0.5
13,GUUGGGUUGGCGUAAUGGUAACGCGCCUCCCUCCUAAGGAGAGGACUGCGGGUUCGAGUCCCGUACGGAACG,≤ 0.5
14,GUUGCGUUGGCGUAAUGGUAACGCGUCUCCCUCCUAAGGAGAAGACUGCGGGUUCGGGUCCCGUACGGAACG,0.728
15,GUUGCGUUGGCGUAAUGGUAACGCGUCUCCCUCCUAAGGAGAAGACUGCGGGUUCGUGUCCCGUACGGAACG,0.757
16,GUUGUGUUGGCGUAAUGGUAACGCGUCUCCCUCCUAAGGAGAAGACUGAGGGUUCAAGUCCCCUACGAAACG,≤ 0.5
17,GUUGUGUUGGCGUAAUGGUAACGCGUCUCCGUCCUAAGGAGAUGACUGCGGGUUCGAGUCCCGUACGGAACG,≤ 0.5
18,GUUGCGUUGGAGUAAUGGUAACGCGUCUCGCUCCUAAGGAGAAGACUGCGGGUUCGAGUACCGUACGGAACG,≤ 0.5
19,GUUGGGUUAGCGUAAUGGUAACGCGUCUCCCUCCUAAGGAGAAGACUGAGGGUUCGAGUCCCGUACGGAACG,0.739

row,Variant,yeast fitness
1,GUUGUGUUGGCGUAAUGGUAACGCGUCUCCCUCCUAAGGAGAACACUGCGGGUUCGAGUCCCGUACUGAACG,≤ 0.5
2,GUUGCGUUGGAGUAAUAGUGACGCGUUUCCCUCCUAAGGAGAUGACUGGGGGUUCGAGUUCCGUACGGAACG,≤ 0.5
3,GUUGCGUUGGCGUAAUGGUAACGCGUCUCCCUCCUAAGGAGAAGUCUGUGGGUUCGAGUCCCGUUCGGAACG,≤ 0.5
4,GUUGUGUUGGCGUAAUGGUAACGCCUCUCCCUCCUAAGGAGAAGACUGCGGGUUCGAGUCCCGUACGAAACG,≤ 0.5
5,GUUGGGUUGGAGUAAUGGUAACGCGUCUCCCUCCUAAAGAGAAGACUGUGGGUUCGAGUCCCGUACGGAACG,≤ 0.5
6,GUUGGGUUGGCGCAAUGGUAACGCGUCGCCCUCCUAAGGAGAAGACUGCGGGUUCGAGUCCCGUACGGAACG,≤ 0.5
7,GUUGGGUUGGCGUAAUGGUAACGCGUCUCCCUCCUAAGGAGAAGACUGCGGGUUCGAGUCCCGUACGGAACG,0.697
8,GUUGUGUUGGCGUAAUGGUAACGCGACUCCCUCAUAAGGAGAAGACUGCGGGUUCGAGUCCCGUACGGAACG,≤ 0.5
9,GUUGCGUUGGAGUCAUGGUAACGCGUCUCCCUGCUCCGGAGCAGACUGCGGGUUCGAGUCCCGUUCGGAACG,≤ 0.5
10,GUUGCGUUGGAGUAAUGGUAACGCGUCUCCCUCCUAAGGAGAAGACUGCGGGUUCGAGUCCCGUAGGGAACG,≤ 0.5
11,GUUGUGUUGGCGUAAUGGUAACGCGUCUCCCUCCUAAGGAGGAGUCUGCGGGUUCGAGUCCCGUAUGGAACG,≤ 0.5
12,GUUGGGUUGGCGUAAUGGUAACGCGUCUUCCUCCUAAGGAGAAGACUGCCGGUUCGAGACCCGUACGGAACG,≤ 0.5
13,GUUGCGUUGGCGUAAUGGUAACGCGUCUCCCUCCUAAGGAGAAGUCUGUGGGUUCGAGUCCCGUACGGAACG,0.502
14,GUUGGGUCGGCGUAAUGGUAACCCGUCUUCCUCCUAAGGAGAAGUCUGCGGGUUCGAGUCCCGUACGAAACG,0.59
15,GUUGGGUUGGCGUAAUGGUAACGCGUCUCUUUCCUAGGGAGAAGACUGCCGGUUCGUGUCCCGUACGGAACG,≤ 0.5
16,GUUGUGUUGGCGUAAUGGUAACGCGUCUCCCUCCUGAGGAGAAGACUGCGGGUCCGAGUCCCGUACGGCACG,≤ 0.5
17,GUUGCGUUGGCGUAAUGGUAACGCGUCUCCCUCCUAAGGAGAAGCCUGCGGGUUCGAGUCCCGUACGGUACG,0.789
18,GUUGAGUUGGCGUAAUGGUAACGCGUAUCCCUCCUAAGGAGAAGACUGCGGGUUCGAGUCCCGUACGGAACG,0.641
